The record followed here is ChEMBL document CHEMBL4765233, “From Lead to Drug Candidate: Optimization of 3-(Phenylethynyl)-1H-pyrazolo[3,4-d]pyrimidin-4-amine Derivatives as Agents for the Treatment of Triple Negative Breast Cancer” (J Med Chem, 2016).

Data set [1] in a line: Toxicity in SCID mouse xenografted with MDA-MB-231 cells assessed as change in body weight at 40 mg/kg, po qd for 21 days and measured every 3 days. Type of data set: organism-based. As to conditions: in vivo, 504 h, dose 40 mg/kg/day, time 21 day. An outline of the steps: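 Exponential-phase cells washed and injected subcutaneously (5 × 10^6 cells in 100 μL) into 5–6-week SCID mice. At 150–200 mm3, mice randomised to groups of 6. Oral dosing daily in water with 25% PEG400 and 5% DMSO; paclitaxel 10 mg/kg weekly by tail vein. Body weight measured every 3 days and side effects checked daily.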

The subject of data set [2] is MDA-MB-231. Put plainly: Antiproliferative activity against human MDA-MB-231 cells assessed as reduction in cell viability incubated for 72 hrs by MTT assay. The data set is classed as functional, cell-based. The conditions noted are these: MDA-MB-231, 72 h. An outline of the steps: (§1)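 MTT viability assay. ATCC cell lines were grown in designated medium with 10% FBS at 37 °C, 5% CO2. Cells seeded at 1500−30000 per well and incubated 24 h, then exposed to compound (0−10 μg/mL) for 72 h. MTT added for 2−4 h. Formazan dissolved in DMSO (adherent) or acidified SDS overnight (suspension), absorbance read at 570 nm. Triplicates; IC50 calculated.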
In general terms: Tetrazolium assays rely on reduction of a dye to a coloured formazan, in cell work by metabolically active cells.

The next data set relates to HepG2. Put plainly: Antiproliferative activity against human HepG2 cells assessed as reduction in cell viability incubated for 72 hrs by MTT assay. The data set is classed as ADME, cell-based. As to conditions: HepG2, 72 h.
The subject of data set [3] is MDA-MB-231. As to the kind of experiment: Antitumor activity against human MDA-MB-231 cells xenografted in SCID mouse assessed as tumor growth inhibition at 40 mg/kg, po qd for 21 days and measured every 3 days. The data set is classed as functional. As to conditions: MDA-MB-231, po, 504 h, time 21 day. The method in brief: (§2)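 SCID mice (5−6 weeks) injected subcutaneously with 100 μL of cells at 5 × 10^7/mL. At 150−200 mm3 mice randomized, 6 per group. Oral compounds given in water with 25% PEG400 plus 5% DMSO; paclitaxel given 10 mg/kg/week iv. Tumor volume a×b²/2 and body weight measured every 3 days. Inhibition rate (c−d)/c×100% against vehicle control.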
A general note: A xenograft is tissue or cells of one species grown in another, often human tumour cells in immunodeficient mice.

A further data set deals with MDA-MB-435. Put plainly: Antiproliferative activity against human MDA-MB-435 cells assessed as reduction in cell viability incubated for 72 hrs by MTT assay. The data set is classed as functional, cell-based. The conditions noted are these: MDA-MB-435, 72 h. An outline of the steps:
as §1

The nature of data set [4]: Toxicity in SCID mouse xenografted with MDA-MB-231 cells assessed as animal death at 40 mg/kg, po qd for 21 days. The conditions noted are these: in vivo, dose 40 mg/kg/day, time 21 day, read-out: Activity. The data set is classed as organism-based. The method in brief: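 SCID mice aged 5–6 weeks were injected subcutaneously with 100 μL of MDA-MB-231 cells resuspended at 5 × 10^7 per mL. When tumours reached 150–200 mm3, mice were randomised into groups of 3 or 6. Dosing was oral and daily, in sterile water with 25% PEG400 plus 5% DMSO. Side effects were checked daily and body weight every 3 days.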

Data set [5] in a line: Toxicity in SCID mouse xenografted with MDA-MB-231 cells assessed as animal death at 40 mg/kg, po qd for 15 days. Type of data set: organism-based. As to conditions: in vivo, dose 40 mg/kg/day, time 15 day, read-out: Activity.
Data set [6] can be described thus: Toxicity in SCID mouse xenografted with MDA-MB-231 cells assessed as change in body weight at 40 mg/kg, po qd for 15 days and measured every 3 days. The data set is classed as organism-based. The conditions noted are these: in vivo, 360 h, dose 40 mg/kg/day, time 15 day.
The subject of data set [7] is MDA-MB-231. Put plainly: Antitumor activity against human MDA-MB-231 cells xenografted in SCID mouse assessed as tumor growth inhibition at 40 mg/kg, po qd for 15 days and measured every 3 days. The data set is classed as functional. As to conditions: MDA-MB-231, po, 360 h, time 15 day. The method in brief: as §2
In data set [8] the target is Voltage-gated inwardly rectifying potassium channel KCNH2 (Homo sapiens, UniProt Q12809). As to the kind of experiment: Inhibition of human ERG expressed in CHO cells at -80 mV holding potential by automated Qpatch electrophysiological assay. (In general: In patch-clamp work, channel activity is measured electrically.)
Chain of Voltage-gated inwardly rectifying potassium channel KCNH2 (Q12809 whole entry): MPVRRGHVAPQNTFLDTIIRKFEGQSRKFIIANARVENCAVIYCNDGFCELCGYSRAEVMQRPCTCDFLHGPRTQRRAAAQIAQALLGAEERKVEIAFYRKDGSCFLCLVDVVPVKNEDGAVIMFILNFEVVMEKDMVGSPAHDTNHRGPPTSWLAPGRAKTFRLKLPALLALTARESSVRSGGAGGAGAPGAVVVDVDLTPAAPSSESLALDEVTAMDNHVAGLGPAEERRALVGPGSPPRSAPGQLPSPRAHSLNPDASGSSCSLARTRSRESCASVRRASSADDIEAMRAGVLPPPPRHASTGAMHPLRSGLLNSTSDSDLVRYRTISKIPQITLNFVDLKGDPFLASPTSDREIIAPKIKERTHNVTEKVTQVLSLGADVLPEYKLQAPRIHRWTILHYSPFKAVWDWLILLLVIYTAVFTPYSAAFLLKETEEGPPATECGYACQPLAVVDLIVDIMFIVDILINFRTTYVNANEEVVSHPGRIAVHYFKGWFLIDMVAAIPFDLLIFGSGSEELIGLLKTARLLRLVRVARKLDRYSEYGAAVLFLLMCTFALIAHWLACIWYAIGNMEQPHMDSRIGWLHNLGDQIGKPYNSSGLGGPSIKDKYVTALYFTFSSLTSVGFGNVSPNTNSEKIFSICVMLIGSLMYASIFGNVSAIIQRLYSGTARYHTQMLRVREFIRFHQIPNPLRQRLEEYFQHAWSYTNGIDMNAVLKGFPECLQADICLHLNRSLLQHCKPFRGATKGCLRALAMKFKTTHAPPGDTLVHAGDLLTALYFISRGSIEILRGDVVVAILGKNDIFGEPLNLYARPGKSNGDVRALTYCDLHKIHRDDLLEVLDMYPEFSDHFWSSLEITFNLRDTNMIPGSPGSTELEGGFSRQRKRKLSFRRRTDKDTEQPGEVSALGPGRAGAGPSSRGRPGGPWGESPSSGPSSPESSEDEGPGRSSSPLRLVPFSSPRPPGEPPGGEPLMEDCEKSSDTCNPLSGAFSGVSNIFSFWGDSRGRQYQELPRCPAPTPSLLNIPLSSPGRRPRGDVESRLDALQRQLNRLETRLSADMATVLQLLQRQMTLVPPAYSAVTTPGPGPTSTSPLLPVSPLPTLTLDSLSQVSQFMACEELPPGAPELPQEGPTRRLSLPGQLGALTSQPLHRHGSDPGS

Usually IC50 stands for the concentration at which inhibition is half-maximal. What is called inhibition in vivo is how much of the control response was suppressed. For `Cc1ccc(NC(=O)c2ccc(C)c(C(F)(F)F)c2)cc1C#Cc1nn(C2CCN(C)CC2)c2ncnc(N)c12`, in data set [1], the Activity is listed as -4.5%. Besides, the IC50 in the data set with MDA-MB-231 [2] is 44 nM; in the data set with HepG2, above 10000 nM; with MDA-MB-435 it was 40 nM. For the same molecule, the inhibition in vivo at 40 mg/kg/day with MDA-MB-231 [3] was 69.8%. In addition, in [4], the mortality at 504 h came to 0%.

Consider `Cc1ccc(NC(=O)c2ccc(Cl)cc2)cc1C#Cc1nn(C2CCN(C)CC2)c2ncnc(N)c12`, for which the Activity in [1] is on record as -16%. The IC50 stood at 33 nM in the data set on MDA-MB-231 [2], 7600 nM in the data set on HepG2 and 111 nM with MDA-MB-435. Moreover, the inhibition in vivo at 40 mg/kg/day in the data set on MDA-MB-231 [3] is 90.1%. Further, the mortality at 504 h in [4] is 0%.

On to `COc1ccc(C(=O)Nc2ccc(C)c(C#Cc3nn(C4CCN(C)CC4)c4ncnc(N)c34)c2)cc1C(F)(F)F`, for which the IC50 came to 24 nM in the data set on MDA-MB-231 [2], 2200 nM with HepG2 and 832 nM with MDA-MB-435. The mortality at 504 h in data set [4] worked out at 0%.

On to `Cc1ccc(NC(=O)c2cnc(C(C)(C)C)s2)cc1C#Cc1nn(C2CCN(C)CC2)c2ncnc(N)c12`, for which the Activity in data set [1] is -5.3%. For the same molecule, the IC50 in the data set on MDA-MB-231 [2] is 78 nM; with HepG2 it was above 10000 nM; with MDA-MB-435 it was 20 nM. Further, in the data set on MDA-MB-231 [3], the inhibition in vivo at 40 mg/kg/day was 87%. Moreover, the mortality at 504 h in data set [4] is 0%.

For `Cc1ccc(C(=O)Nc2cccc(C(F)(F)F)c2)cc1C#Cc1nn(C2CCN(C)CC2)c2ncnc(N)c12`, the IC50 in the data set with MDA-MB-231 [2] came to 9 nM; in the data set on HepG2, 7700 nM; with MDA-MB-435, 170 nM. Besides, the mortality at 360 h in data set [5] worked out at 0%. Also, the Activity in [6] is on record as -13.2%. Also, the inhibition in vivo at 40 mg/kg/day in the data set with MDA-MB-231 [7] came to 91.2%.

In the case of `Cc1ccc(NC(=O)c2ccc(C)c(C(F)(F)F)c2)cc1C#Cc1nn(C[C@H](C)CO)c2ncnc(N)c12`, the IC50 with MDA-MB-231 [2] was 43 nM; in the data set with HepG2 it was above 10000 nM; in [8], above 30000 nM; in the data set with MDA-MB-435, 61 nM. In [5], the mortality at 360 h stood at 0%. In data set [6], the Activity is on record as -11.3%. Besides, the inhibition in vivo at 40 mg/kg/day with MDA-MB-231 [7] turned out to be 97.1%.

As to `Cc1ccc(NC(=O)c2cccc(C(F)(F)F)c2)cc1C#Cc1nn(C[C@@H](C)CO)c2ncnc(N)c12`, the IC50 was 17 nM in the data set on MDA-MB-231 [2], 9500 nM with HepG2, above 30000 nM in data set [8] and 10 nM with MDA-MB-435. Further, the mortality at 360 h in data set [5] turned out to be 0%. The Activity in [6] is on record as -3.2%. Also, the inhibition in vivo at 40 mg/kg/day in the data set on MDA-MB-231 [7] was determined as 78.1%.

On to `Cc1ccc(NC(=O)c2ccc(Cl)c(C(F)(F)F)c2)cc1C#Cc1nn(C2CCN(C)CC2)c2ncnc(N)c12`, for which the Activity in [1] is listed as -6.7%. The figures for the IC50 with MDA-MB-231 [2], in the data set on HepG2 and in the data set with MDA-MB-435 were 31 nM, above 10000 nM and 27 nM, respectively. Moreover, in the data set with MDA-MB-231 [3], the inhibition in vivo at 40 mg/kg/day is 70.5%. For the same molecule, the mortality at 504 h in data set [4] was 0%.

As to `Cc1ccc(NC(=O)c2ccc(Cl)c(C(F)(F)F)c2)cc1C#Cc1nn(C[C@H](C)CO)c2ncnc(N)c12`, the IC50 with MDA-MB-231 [2] is 17 nM; in the data set on HepG2, above 10000 nM; in [8], above 30000 nM; in the data set on MDA-MB-435, 323 nM.

As for `CN1CCC(n2nc(C#Cc3cccc(NC(=O)Nc4cccc(C(F)(F)F)c4)c3)c3c(N)ncnc32)CC1`, the IC50 with MDA-MB-231 [2] is 1350 nM; with HepG2 it was 6200 nM; with MDA-MB-435, 557 nM.

Turning to `COc1ccc(C(=O)Nc2ccc(C)c(C#Cc3nn(C4CCN(C)CC4)c4ncnc(N)c34)c2)cc1`, the 50% inhibitory concentration (IC50) was 1360 nM in the data set on MDA-MB-231 [2], above 10000 nM with HepG2 and 8900 nM in the data set with MDA-MB-435.

Regarding `Cc1ccc(NC(=O)c2cc(C(F)(F)F)cc(C(F)(F)F)c2)cc1C#Cc1nn(C2CCN(C)CC2)c2ncnc(N)c12`, the results for the half-maximal inhibitory concentration (IC50) in the data set with MDA-MB-231 [2], in the data set with HepG2 and with MDA-MB-435 were 51 nM, 7100 nM and 94 nM, respectively.
